Assay [1] concerns the target T1, UDP-N-acetylmuramoyl-tripeptide--D-alanyl-D-alanine ligase (Pseudomonas aeruginosa, UniProt Q9EY48).
T1 sequence (Q9EY48 whole entry): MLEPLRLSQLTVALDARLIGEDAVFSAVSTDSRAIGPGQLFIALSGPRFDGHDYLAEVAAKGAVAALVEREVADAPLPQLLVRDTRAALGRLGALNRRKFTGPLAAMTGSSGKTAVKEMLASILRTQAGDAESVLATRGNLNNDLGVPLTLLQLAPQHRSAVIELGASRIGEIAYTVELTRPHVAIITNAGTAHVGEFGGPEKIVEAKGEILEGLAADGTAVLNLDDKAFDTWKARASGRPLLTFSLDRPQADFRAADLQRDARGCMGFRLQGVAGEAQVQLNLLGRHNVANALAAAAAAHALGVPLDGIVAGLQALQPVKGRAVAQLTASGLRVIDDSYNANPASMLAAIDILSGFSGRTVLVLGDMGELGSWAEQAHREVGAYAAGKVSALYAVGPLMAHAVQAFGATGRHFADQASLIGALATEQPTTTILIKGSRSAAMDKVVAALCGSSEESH
Put plainly: Inhibition of Pseudomonas aeruginosa MurF ATPase activity by spectrophotometric assay. An outline of the steps: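 Purified recombinant P. aeruginosa MurF was used at a high enzyme concentration. It was pre-incubated with a range of compound concentrations in pH 8.6 buffer (40 mM KCl, 500 mM NaCl, 1 mg/ml BSA, 10 mM MgCl2) before UDP-MurNAc-Ala-Glu-meso-A2pm and the other substrates were added. IC50 was derived from percent residual ATPase activity versus compound-free enzyme.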

For assay [2], the target named is T2, UDP-N-acetylmuramoyl-tripeptide--D-alanyl-D-alanine ligase (Pseudomonas aeruginosa) (UniProt Q9EY48).
T2 sequence (whole entry): T1 sequence (Q9EY48 whole entry)
As to the kind of experiment: Inhibition of Pseudomonas aeruginosa MurF ATPase activity assessed as residual enzyme activity at 5 mM by spectrophotometric assay relative to control.

Assay [3] deals with T3, UDP-N-acetylmuramoylalanine-D-glutamyl-lysine-D-alanyl-D-alanine ligase (Streptococcus pneumoniae R6, UniProt Q8DNV6).
T3 sequence (Q8DNV6 whole entry): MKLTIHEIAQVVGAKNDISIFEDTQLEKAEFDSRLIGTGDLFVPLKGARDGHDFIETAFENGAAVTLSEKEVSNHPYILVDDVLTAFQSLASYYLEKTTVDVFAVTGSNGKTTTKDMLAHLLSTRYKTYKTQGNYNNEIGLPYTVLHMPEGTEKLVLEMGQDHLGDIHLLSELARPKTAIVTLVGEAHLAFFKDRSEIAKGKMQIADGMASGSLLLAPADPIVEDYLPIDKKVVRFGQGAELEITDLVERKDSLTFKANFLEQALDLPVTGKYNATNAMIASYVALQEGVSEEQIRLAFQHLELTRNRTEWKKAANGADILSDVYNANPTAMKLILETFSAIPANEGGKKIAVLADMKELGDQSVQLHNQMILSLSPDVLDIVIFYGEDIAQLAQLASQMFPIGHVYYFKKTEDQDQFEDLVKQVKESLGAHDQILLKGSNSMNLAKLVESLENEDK
As to the kind of experiment: Inhibition of Streptococcus pneumoniae MurF.

The subject of assay [4] is Escherichia coli. As to the kind of experiment: Antibacterial activity against Escherichia coli. The assay is classed as functional, organism-based.
The subject of assay [5] is Staphylococcus aureus. As to the kind of experiment: Antibacterial activity against Staphylococcus aureus. In kind it is functional, organism-based.
The test system of assay [6] is Pseudomonas aeruginosa. As to the kind of experiment: Antibacterial activity against Pseudomonas aeruginosa. In kind it is functional, organism-based.
For assay [7], the system named is MurF (Streptococcus pneumoniae). As to the kind of experiment: Inhibition of Streptococcus pneumoniae MurF.

By IC50 is commonly meant the concentration at which inhibition is half-maximal. A higher IC50 goes with weaker potency in that assay.

Calls of active or inactive are those of the source. The rule behind the calls is not given here.

For `CSc1ncnc2c1ncn2CC(=O)[C@@]1(O)CC[C@H]2[C@@H]3CCC4=CC(=O)CC[C@]4(C)[C@H]3[C@@H](O)C[C@@]21C`, in assay [1], 4.8 mM corresponded to half-maximal inhibition (IC50). Moreover, the Activity in assay [2] was determined as 48%.
For `N#Cc1c(NC(=O)c2cc(S(=O)(=O)N3CCCCC3)ccc2Cl)sc2c1CCC2`, half-maximal inhibition in assay [3] (IC50) required 2500 nM.
`CCN(CC)S(=O)(=O)c1cc(C(=O)Nc2sc3c(c2C#N)CC(c2ccc(O)cc2)CC3)c(Cl)cc1Cl` (stereo not given) came in with an IC50 in assay [3] of 67 nM.
With `C[C@]12CCC(=O)C=C1CC[C@@H]1[C@@H]2[C@@H](O)C[C@@]2(C)[C@H]1CC[C@]2(O)C(=O)COC(=O)C1C2C=CC(C2)C1C(=O)O` (stereo not given in full), the IC50 in assay [1] was determined as 4.3 mM. Also, in assay [2], the Activity turned out to be 42%.
`CCOC(=O)Cn1/c(=N/N=C/c2ccc([N+](=O)[O-])o2)sc2cc(OC)ccc21` gave an IC50 in assay [1] greater than 5.1 mM. Moreover, in assay [2], the Activity is 51%.
On to `N#Cc1c(NC(=O)c2cc(S(=O)(=O)N3CCOCC3)c(Cl)cc2Cl)sc2c1CC(c1ccccc1)CC2` (stereo not given), for which the IC50 in assay [3] stood at 70 nM.
Compound `Cn1nnnc1SCC1=C(C(=O)O)N2C(=O)[C@@H](NC(=O)[C@H](OC=O)c3ccccc3)[C@H]2SC1` [CEFAMANDOLE NAFATE] gave an IC50 in assay [1] greater than 5 mM. The Activity in assay [2] stood at 84%.
As for `COc1ccc(NC(=O)C(=O)Cc2nc3ccc([N+](=O)[O-])cc3nc2O)c(OC)c1`, the result in assay [4], in assay [5] and in assay [6] was inactive. Also, the IC50 in assay [1] came out at 0.125 mM. Further, in assay [2], the Activity was 0%.
With `O=C1C=CC(=O)C(SCCCSC2=CC(=O)C(SCCCSC3=CC(=O)C=CC3=O)=CC2=O)=C1`, the result in assay [4], in assay [5] and in assay [6] was inactive. Further, it took 0.3 mM to reach half-maximal inhibition in assay [1] (IC50). Also, the Activity in assay [2] came to 0%.
Turning to `COc1ccc(CCN2C(=O)c3cccc4c(Sc5ccccc5[N+](=O)[O-])ccc(c34)C2=O)cc1OC`, the result in assay [4], in assay [5] and in assay [6] was inactive. In assay [1], half-maximal inhibition (IC50) was put at 0.325 mM. For the same compound, the Activity in assay [2] came to 0%.
As for `O=S(=O)(O)c1ccc(/N=N/c2ccc(O)c(/N=N/c3ccc(S(=O)(=O)O)c4ccccc34)c2O)c2ccccc12`, the IC50 in assay [1] was greater than 5 mM. In assay [2], the Activity was found to be 100%.
`N#Cc1c(NC(=O)c2cc(S(=O)(=O)N3CCOCC3)c(Cl)cc2Cl)sc2c1CC(c1ccc(O)cc1)CC2` (stereo not given) displayed an IC50 in assay [3] of 22 nM.
Compound `O=S(=O)(SC(=S)NCCNC(=S)SS(=O)(=O)c1ccc(Cl)cc1)c1ccc(Cl)cc1` registered an IC50 in assay [1] greater than 5 mM. In assay [2], the Activity came to 71%.
In assay [1], `C[C@]12CCC(=O)C=C1CC[C@@H]1[C@@H]2[C@@H](O)C[C@@]2(C)[C@H]1CC[C@]2(O)C(=O)COC(=O)c1cc([N+](=O)[O-])ccc1Cl` came in with an IC50 greater than 5 mM. Moreover, in assay [2], the Activity stood at 67%.
The compound `N#Cc1c(NC(=O)c2cc(S(=O)(=O)N3CCOCC3)c(F)cc2Cl)sc2c1CCC2` had an IC50 in assay [3] greater than 6400 nM.
In turn, `C[C@@H]1O[C@@H]1P(=O)(O)O` [FOSFOMYCIN] displayed an IC50 in assay [7] of 15 µM.
Regarding `CCN(CC)S(=O)(=O)c1ccc(Cl)c(C(=O)Nc2sc3c(c2C#N)CC(c2ccc(O)cc2)CC3)c1` (stereo not given), in assay [3], half-maximal inhibition (IC50) was put at 54 nM.
On the same count and under the same terms, under `N#Cc1cc(CCc2ccncc2)sc1NC(=O)c1cc(S(=O)(=O)N2CCOCC2)ccc1Cl` stands 6000 nM.
`C[C@]12CCC(=O)C=C1CC[C@@H]1[C@@H]2[C@@H](O)C[C@@]2(C)[C@H]1CC[C@]2(O)C(=O)COC(=O)CCC1CCCC1` [HYDROCORTISONE CYPIONATE] displayed an IC50 in assay [1] greater than 5 mM. Besides, in assay [2], the Activity worked out at 86%.
Compound `CCOC(=O)C1CCc2sc(NC(=O)c3cc(S(=O)(=O)N(CC)CC)ccc3Cl)c(C#N)c2C1` (stereo not given) came in with a half-maximal inhibitory concentration (IC50) in assay [3] of 6000 nM.

For the origin of these results see ChEMBL document CHEMBL1141554, “Discovery of new MurF inhibitors via pharmacophore modeling and QSAR analysis followed by in-silico screening” (Bioorg Med Chem, 2008).
